RGS4 act: RGS4 potentiation or activation; HEK293 M3R/inducible RGS4, carbachol calcium flux Fluo4; hits give low values; B-score at 10 µM; hit rate 0.92% among 310,000; AID 463111;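 active means B-score of the integrated calcium signal more than 4 SD below the library mean, with starting fluorescence not abnormally high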;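 further: negative B-score means reduced calcium response which marks RGS4 activation or potentiation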
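Also added: carbachol at ECmax as muscarinic agonist stimulus; Assay system: HEK293 cells with stable M3R and inducible RGS4; Timing: overnight RGS4 induction, 30 min dye load 37 °C, 20 min compound RT; Measured by: Fluo4-AM (2 µM) calcium-flux fluorescence, kinetic read.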
MrgX1 antag: antagonists of human MrgX1 receptor | MRGX1-HEK293 calcium flux, Fluo-4, BAM8-22 antagonism; hits give low values | B-score at 10 µM | hit rate 1.3% among 310,000;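 active means calcium-response B-score plate-corrected more than 3 library SD below zero, starting fluorescence within 5 deviations, no agonist response on first addition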;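 further: peak minus trough fluorescence over baseline after final BAM8-22 challenge near maximal dose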
Target sequence (Q96LB2 whole entry, looked up): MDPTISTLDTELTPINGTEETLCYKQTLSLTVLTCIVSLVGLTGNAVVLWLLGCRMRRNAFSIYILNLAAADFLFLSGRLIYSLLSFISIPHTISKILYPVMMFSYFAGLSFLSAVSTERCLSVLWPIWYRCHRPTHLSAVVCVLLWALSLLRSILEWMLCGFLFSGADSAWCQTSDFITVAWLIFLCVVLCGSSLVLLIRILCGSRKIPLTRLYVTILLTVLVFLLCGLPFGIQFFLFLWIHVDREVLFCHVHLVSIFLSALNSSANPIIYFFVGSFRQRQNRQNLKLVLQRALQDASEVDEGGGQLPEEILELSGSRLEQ
MrgX1 agonist: activates human MrgX1 receptor signaling | Q96LB2 | MrgX1-HEK293 cells, Fluo-4 calcium fluorescence, agonist mode; hits give high values | B-score at 10 µM | hit rate 0.44% among 310,000 | AID 588627;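 active means calcium response B-score plate-corrected fluorescence ratio at least 3 library SD, with starting fluorescence B-score inside 5 SD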
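Test system: HEK293 cells stably expressing human MrgX1 receptor; amount: 15,000 cells per well; doses: compound delivered in addition one of three; times: overnight plating before 1 h dye loading; detection: Fluo-4 NW calcium-flux fluorescence, kinetic read; read-out basis: B-scored fluorescence response ratio; controls: positive and negative controls per plate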
MrgX1 allo act: allosterically activates human MrgX1 receptor signaling | Q96LB2 | MrgX1-HEK293, Fluo-4 calcium flux, FDSS; hits give high values | B-score at 10 µM | hit rate 0.63% among 310,000 | AID 588675;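 active means plate-corrected calcium response at least 3 library SD above typical, normal starting fluorescence, not activating the receptor alone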;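 further: compound read alongside a low EC10 to EC30 dose of BAM8-22 agonist; peak minus trough fluorescence over baseline measured at the second addition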
RGS4 block: human RGS4 inhibition. P49798. HEK293 M3R/RGS4 inducible, Fluo-4 calcium flux; hits give high values; triggered by carbachol at its EC20. B-score at 10 µM. AID 463165. hit rate 0.45% among 310,000;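 active means B-score, a plate-corrected calcium signal, over three deviations above library mean, with baseline fluorescence within five deviations of library mean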;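 further: RGS4 expression induced by doxycycline in cells with stable M3 receptor; B-score is computed from the integrated fluorescence ratio over baseline after carbachol; higher B-score means a larger calcium signal and so more RGS4 inhibition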
Target sequence (P49798 whole entry, looked up): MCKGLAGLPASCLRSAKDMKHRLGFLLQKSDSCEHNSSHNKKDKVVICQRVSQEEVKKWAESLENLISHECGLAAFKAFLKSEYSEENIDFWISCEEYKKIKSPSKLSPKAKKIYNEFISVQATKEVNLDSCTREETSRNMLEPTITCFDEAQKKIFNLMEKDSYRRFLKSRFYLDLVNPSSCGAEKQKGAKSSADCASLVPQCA
Large screens that a line does not name were inactive. An excerpt weighted towards active compounds, which were near 3.5% of everything screened.

CC(C)OCCCNc1ncc2c(n1)CC(c1ccccc1)CC2=O (stereo not given)	none
COc1ccc(F)cc1S(=O)(=O)N1CCN(C(=O)c2ccco2)CC1	none
Cc1ccc(C(=O)N/C(=C\c2ccccc2F)c2nc(=S)[nH][nH]2)cc1	none
O=C(Nc1cccc(NC(=O)c2ccc(-c3cccc(Br)c3)o2)c1)c1ccco1	RGS4 act -8.9
CCC(=O)Nc1ccc(NC(=S)NC(=O)Cc2ccccc2)cc1	none
C/C(=N/NC(=O)c1sc(NS(=O)(=O)c2ccccc2)nc1C)c1sc(N)nc1C	none
Cn1c(Cc2cccc3ccccc23)nnc1SCc1ccc([N+](=O)[O-])cc1	MrgX1 antag -8.6
CCn1nc(C)c(/C=N/NC(=O)c2ccc3c(c2)c(C)c(C)n3Cc2ccccc2)c1C	RGS4 act -8.32
CCCCCCCCCCOC(=O)Cn1c(COc2ccc(OC)cc2)[n+](C)c2ccccc21	RGS4 act -9.1, MrgX1 antag -9.1
COc1ccc(CC(=O)N(C)CC(=O)Nc2cccc(F)c2)cc1S(=O)(=O)N1CCOCC1	MrgX1 antag -5.28
COCCCN1C(=O)c2[nH]nc(-c3ccccc3O)c2C1c1cccc(Cl)c1 (stereo not given)	none
CC(C)(C)c1[nH]nc2c1C(c1cccnc1)C(C#N)=C(N)O2 (stereo not given)	none
N#C/C(=C(/O)c1ccc(F)cc1)c1nc2ccccc2s1	MrgX1 agonist 29
Cc1coc2cc3oc(=O)c(CCC(=O)NC4CC4)c(C)c3cc12	MrgX1 allo act 9.4
COCC(C)(C)COS(N)(=O)=O	none
C/C(=N\NC(=O)C1(C)CC1(Br)Br)c1cccc(NC(=O)C(C)(C)C)c1 (stereo not given)	none
CC(C)C(O)(C#CCN1CCCC1)c1ccccc1 (stereo not given)	RGS4 act -7.5
CC(=O)Nc1ccc(OCCOc2ccc(/C=C3/C(=N)N4C=CSC4=NC3=O)cc2)cc1	MrgX1 agonist 30
Cc1c(CCOC(=O)CC23CC4CC(CC(C)(C4)C2)C3)sc[n+]1CC(=O)c1ccccc1	none
COc1ccc(N2CC(C(=O)N/N=C/c3cccs3)CC2=O)cc1 (stereo not given)	MrgX1 antag -6.1
CCCCn1c(N)c(N(CC(C)C)C(=O)COC(=O)Cc2cccc(OC)c2)c(=O)[nH]c1=O	none
CN(C)c1ccc(/C=C/C(=O)c2cc(Cl)ccc2O)cc1	MrgX1 antag -6.8
CCc1ccc(-n2cc(-c3ccc(F)cc3)[n+]3c2SCCC3)cc1	RGS4 act -7.29
N#Cc1c(-c2ccccc2Cl)cc(-c2ccccc2)nc1Br	RGS4 act -7.34
C/C(=N\NC(=O)Cn1nc(C)c([N+](=O)[O-])c1C)c1ccco1	MrgX1 antag -5.9
CCCCCCN(C(=O)CCCCCN1C(=O)NC(c2ccc(-c3ccccc3)cc2)C(C(=O)OCc2ccccc2)=C1C)C(C)C(=O)NCCCC (stereo not given)	MrgX1 antag -4.59
CCC1=NN(C(=O)c2ccc([N+](=O)[O-])cc2)C(O)(c2ccccc2)C1 (stereo not given)	MrgX1 allo act 14
O=C(CCC(=O)N1CCN(c2ccccc2F)CC1)c1ccc(F)cc1	none
Cc1cccc(N(CC(=O)NC2CCCC2)C(=O)c2csnn2)c1C	none
CCOc1ccccc1C(=O)Nc1cccc(-c2nnc(-c3ccccc3)o2)c1	RGS4 act -7.16
CSc1nsc(SCC(=O)Nc2ccccc2F)n1	none
Cc1ccc(C)c(Nc2cc(C)nc3ccccc23)c1	none
CCN(CC)c1ccc2cc(/C(N)=N/NC(=O)c3cccs3)c(=O)oc2c1	MrgX1 allo act 27
Cn1ncc(Cl)c1C(=O)N/N=C/c1ccccn1	MrgX1 antag -9.3
CC(C)=CCC/C(C)=C/COc1ccc2ccc(=O)oc2c1	none
O=c1c2ccc(Cl)cc2nc(-c2ccc([N+](=O)[O-])cc2)n1O	MrgX1 agonist 54
CC(=O)N1CCN(C(=O)COc2ccc(Br)cc2)CC1	none
CCCc1sc(N)nc1-c1ccc(Cl)cc1	RGS4 act -7.4
COc1ccc(C(=O)NCC(=O)N/N=C(\C)Cc2ccccc2)cc1	MrgX1 allo act 7
CN1CCC=C(C(=O)N2c3ccccc3Sc3ccc(Cl)cc32)C1	RGS4 act -10.2
COc1ccccc1NC1=C(Cl)C(=O)N(c2ccccc2)C1=O	MrgX1 allo act 10.9
CC(Oc1ccccc1)C(=O)NC1=NCCS1 (stereo not given)	none
CC1=NNC(=O)/C1=C\c1cn(-c2ccccc2)nc1-c1ccc(Cl)cc1	none
CS(=O)(=O)N(CC(=O)NCc1ccco1)c1cccc([N+](=O)[O-])c1	none
CSc1ccc(C2C(C#N)=C(N)Oc3c2ccc(=O)c2c(C)oc(C)c32)cc1 (stereo not given)	MrgX1 allo act 9.8
O=C(CN1CCN(Cc2ccccc2)CC1)NC(=O)NC1CCCCC1	none
CCOC(=O)c1cc(-c2cccnc2)nn1-c1ccccc1	none
Cc1ccccc1CC(=O)N1CCCC1	none
CCNC(=S)Nc1ccc(Cl)c([N+](=O)[O-])c1	MrgX1 antag -5.8
Cc1ccc(C)c(NC(=O)C(Sc2nc3ccccc3c(=O)n2CC(C)C)c2ccccc2)c1 (stereo not given)	RGS4 act -7.3
CCCN1CCc2c(sc(NC(=S)NC(=O)c3ccccc3)c2C#N)C1	MrgX1 agonist 80
CCOc1ccccc1OCCNC1CCCC1	none
Cc1coc2cc3oc(=O)c(CCC(=O)NCCCn4ccnc4)c(C)c3cc12	none
O=C(Nc1ccccc1-c1nnc(SCc2ccc(Cl)cc2)o1)c1ccccc1	MrgX1 antag -7.12
COc1ccc(Sc2ccccc2CN(C)C)cc1OC	none
O=C(NCCOc1ccccc1F)c1cccc(S(=O)(=O)N2CCN(c3ccccc3)CC2)c1	none
CCOc1ccc(NC(=O)CN(c2ccc([N+](=O)[O-])cc2)S(=O)(=O)c2ccccc2)cc1	MrgX1 antag -5.4
COc1cc(/C=C2\SC(=S)N(Nc3ncc(C(F)(F)F)cc3Cl)C2=O)ccc1O	MrgX1 allo act 16.8
O=C(NC1CCCN(Cc2ccc(Cl)cc2)C1)c1c(F)ccc(F)c1F (stereo not given)	none
COc1ccc(NC(=O)C2CCCN(S(=O)(=O)c3ccc4c(c3)CCCN4C(C)=O)C2)cc1Cl (stereo not given)	none
COc1ccc(C2C=C(c3ccccc3)Nc3ncnn32)cc1 (stereo not given)	MrgX1 allo act 9.98
COc1ccc(/C=C2\C(=O)ON=C2c2cccc([N+](=O)[O-])c2)cc1	RGS4 block 6.8
